Values after ≈ are worked out from the molar mass of the structure shown.
Experiments:
[1] = system: Influenza B virus; assay: Antiviral activity against Influenza B virus infected in MDCK cells assessed as inhibition of virus induced cytopathicity by visual scoring of CPE; assay type: functional, organism-based
[2] = Cytotoxicity against MDCK cells assessed as altered cell morphology; assay type: cell-based, Canis lupus familiaris; details: dog
Summary of the method: (§1)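 Uninfected cell cultures run alongside the antiviral assays, exposed to serial compound dilutions and incubated at 37 °C for 2–4 days. Toxicity was scored microscopically and reported as the minimum cytotoxic concentration (MCC), the lowest concentration causing a detectable change in normal cell morphology.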

[3] = system: Influenza A virus; assay: Antiviral activity against Influenza A H1N1 virus subtype infected in MDCK cells assessed as inhibition of virus induced cytopathicity after 2 to 4 days by MTS assay; assay type: functional, organism-based
[4] = system: Influenza A virus; assay: Antiviral activity against Influenza A H1N1 virus subtype infected in MDCK cells assessed as inhibition of virus induced cytopathicity by visual scoring of CPE; assay type: functional, organism-based
[5] = (§2) Cytotoxicity against MDCK cells assessed as cell viability by MTS assay; assay type: cell-based, Canis lupus familiaris; details: dog, MDCK cells
Summary of the method: (§3)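 Uninfected cultures were run in parallel with the antiviral assays. Viability was read by colorimetric formazan MTS assay.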

[6] = system: Influenza A virus; assay: Antiviral activity against Influenza A H3N2 virus subtype infected in MDCK cells assessed as inhibition of virus induced cytopathicity after 2 to 4 days by MTS assay; assay type: functional, organism-based
[7] = system: Influenza B virus; assay: Antiviral activity against Influenza B virus infected in MDCK cells assessed as inhibition of virus induced cytopathicity after 2 to 4 days by MTS assay; assay type: functional, organism-based
[8] = system: Influenza A virus; assay: Antiviral activity against Influenza A H3N2 virus subtype infected in MDCK cells assessed as inhibition of virus induced cytopathicity by visual scoring of CPE; assay type: functional, organism-based
[9] = (§4) Cytotoxicity against human HeLa cells assessed as cell viability by MTS assay; assay type: cell-based; details: HeLa cells; summary of the method: as §3
[10] = Cytotoxicity against african green monkey Vero cells assessed as altered cell morphology; assay type: cell-based; details: chlorocebus sabaeus; summary of the method: as §1
[11] = Cytotoxicity against human HeLa cells assessed as altered cell morphology; assay type: cell-based; summary of the method: as §1
[12] = system: Respiratory syncytial virus; assay: Antiviral activity against Respiratory syncytial virus infected in human HeLa cells assessed as inhibition of virus induced cytopathicity after 2 to 4 days by MTS assay; assay type: functional, organism-based
[13] = system: Coxsackievirus B4; assay: Antiviral activity against coxsackievirus B4 infected in human HeLa cells assessed as inhibition of virus induced cytopathicity after 2 to 4 days by MTS assay; assay type: functional, organism-based; details: Enterovirus B
[14] = system: Vesicular stomatitis virus; assay: Antiviral activity against Vesicular stomatitis virus infected in human HeLa cells assessed as inhibition of virus induced cytopathicity after 2 to 4 days by MTS assay; assay type: functional, organism-based
[15] = Cytotoxicity against human HEL cells assessed as altered cell morphology; assay type: cell-based; summary of the method: as §1
[16] = system: Respiratory syncytial virus; assay: Antiviral activity against Respiratory syncytial virus infected in human HeLa cells assessed as inhibition of virus induced cytopathicity by visual scoring of CPE; assay type: functional, organism-based
[17] = system: Vesicular stomatitis virus; assay: Antiviral activity against Vesicular stomatitis virus infected in HEL cells assessed as inhibition of virus induced cytopathicity after 2 to 4 days by MTS assay; assay type: functional, organism-based
[18] = system: Human alphaherpesvirus 1; assay: Antiviral activity against Herpes simplex virus 1 KOS infected in HEL cells assessed as inhibition of virus induced cytopathicity after 2 to 4 days by MTS assay; assay type: functional, organism-based; details: Human alphaherpesvirus 1, KOS
[19] = system: Vesicular stomatitis virus; assay: Antiviral activity against Vesicular stomatitis virus infected in human HeLa cells assessed as inhibition of virus induced cytopathicity by visual scoring of CPE; assay type: functional, organism-based
[20] = system: Human respirovirus 3; assay: Antiviral activity against parainfluenza-3 virus infected in african green monkey Vero cells assessed as inhibition of virus induced cytopathicity after 2 to 4 days by MTS assay; assay type: functional, organism-based; details: Human respirovirus 3, Vero
[21] = system: Coxsackievirus B4; assay: Antiviral activity against coxsackievirus B4 infected in human HeLa cells assessed as inhibition of virus induced cytopathicity by visual scoring of CPE; assay type: functional, organism-based; details: Enterovirus B
[22] = system: Human alphaherpesvirus 1; assay: Antiviral activity against thymidine kinase deficient acyclovir-resistant Herpes simplex virus 1 KOS infected in HEL cells assessed as inhibition of virus induced cytopathicity after 2 to 4 days by MTS assay; assay type: functional, organism-based; details: Human alphaherpesvirus 1, KOS
[23] = system: Punta Toro virus; assay: Antiviral activity against Punta Toro virus infected in african green monkey Vero cells assessed as inhibition of virus induced cytopathicity after 2 to 4 days by MTS assay; assay type: functional, organism-based
[24] = system: Human alphaherpesvirus 2; assay: Antiviral activity against Herpes simplex virus 2 G infected in HEL cells assessed as inhibition of virus induced cytopathicity after 2 to 4 days by MTS assay; assay type: functional, organism-based; details: Human alphaherpesvirus 2, strain G
[25] = system: Vaccinia virus; assay: Antiviral activity against Vaccinia virus infected in HEL cells assessed as inhibition of virus induced cytopathicity after 2 to 4 days by MTS assay; assay type: functional, organism-based; details: Orthopoxvirus vaccinia
[26] = system: Mammalian orthoreovirus 1; assay: Antiviral activity against Reovirus 1 virus infected in african green monkey Vero cells assessed as inhibition of virus induced cytopathicity after 2 to 4 days by MTS assay; assay type: functional, organism-based; details: Mammalian orthoreovirus 1, Vero
[27] = system: Coxsackievirus B4; assay: Antiviral activity against Coxsackie virus B4 infected in african green monkey Vero cells assessed as inhibition of virus induced cytopathicity after 2 to 4 days by MTS assay; assay type: functional, organism-based; details: Enterovirus B
[28] = system: Sindbis virus; assay: Antiviral activity against Sindbis virus infected in african green monkey Vero cells assessed as inhibition of virus induced cytopathicity after 2 to 4 days by MTS assay; assay type: functional, organism-based
[29] = system: Feline coronavirus; assay: Antiviral activity against Feline coronavirus infected in cat CRFK cells assessed as inhibition of virus induced cytopathicity after 2 to 4 days by MTS assay; assay type: functional, organism-based; details: Alphacoronavirus 1, CRFK
[30] = system: Aspergillus niger; assay: Antimicrobial activity against Aspergillus niger after 7 days by tube dilution method; assay type: functional; details: 168 h
[31] = system: MDCK; assay: as §2; assay type: cell-based, Canis lupus familiaris; details: dog, mdck; summary of the method: as §3
[32] = system: HeLa; assay: as §4; assay type: cell-based; details: hela; summary of the method: as §3
[33] = Cytotoxicity against cat CRFK cells assessed as cell viability by MTS assay; assay type: cell-based, Felis catus; details: crfk; summary of the method: as §3
[34] = system: Bacillus subtilis; assay: Antimicrobial activity against Bacillus subtilis after 24 hrs by tube dilution method; assay type: functional
Summary of the method: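 Serial dilutions in double-strength nutrient broth (I.P.) with ciprofloxacin as reference, tube dilution, incubated 37 °C for 24 h. MIC is the lowest concentration that inhibited growth.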

[35] = system: Felid alphaherpesvirus 1; assay: Antiviral activity against Feline herpesvirus 1 infected in cat CRFK cells assessed as inhibition of virus induced cytopathicity after 2 to 4 days by MTS assay; assay type: functional, organism-based; details: Felid alphaherpesvirus 1, CRFK
[36] = system: Candida albicans; assay: Antimicrobial activity against Candida albicans after 48 hrs by tube dilution method; assay type: functional
[37] = system: Staphylococcus aureus; assay: Antimicrobial activity against Staphylococcus aureus after 24 hrs by tube dilution method; assay type: functional
[38] = system: Escherichia coli; assay: Antimicrobial activity against Escherichia coli after 24 hrs by tube dilution method; assay type: functional

Row | Structure (SMILES) | EC50 [1] [µg/mL] | MCC [2] [µg/mL] | EC50 [3] [µg/mL] | EC50 [4] [µg/mL] | EC50 [6] [µg/mL] | EC50 [7] [µg/mL] | EC50 [8] [µg/mL] | MCC [10] [µg/mL] | MCC [11] [µg/mL] | EC50 [12] [µg/mL] | EC50 [13] [µg/mL] | EC50 [14] [µg/mL] | MCC [15] [µg/mL] | EC50 [16] [µg/mL] | EC50 [17] [µg/mL] | EC50 [18] [µg/mL] | EC50 [19] [µg/mL] | EC50 [20] [µg/mL] | EC50 [21] [µg/mL] | EC50 [22] [µg/mL] | also measured
1 | CC(N)C12CC3CC(CC(C3)C1)C2 (configuration not stated) [RIMANTADINE] | > 200 | > 200 | 12 (≈ 66.9 µM) | 4 (≈ 22.3 µM) | 0.02 (≈ 0.112 µM) | > 200 | 0.03 (≈ 0.167 µM) | – | – | – | – | – | – | – | – | – | – | – | – | – | CC50 [5]: > 200 µg/mL
2 | Nc1ncnc2c1ncn2C[C@H](O)CO [(S)-DHPA] | – | – | – | – | – | – | – | > 250 | > 250 | > 250 | > 250 | > 250 | – | – | – | – | – | – | – | – | CC50 [9]: > 250 µg/mL
3 | NC(=O)c1ncn([C@@H]2O[C@H](CO)[C@@H](O)[C@H]2O)n1 [RIBAVIRIN] | 7 (≈ 28.7 µM) | > 100 | 12 (≈ 49.1 µM) | 9 (≈ 36.9 µM) | 8.4 (≈ 34.4 µM) | 4.3 (≈ 17.6 µM) | – | > 250 | > 250 | 2.8 (≈ 11.5 µM) | 14 (≈ 57.3 µM) | – | > 250 | 6 (≈ 24.6 µM) | > 250 | 1 (≈ 4.09 µM) | 10 (≈ 40.9 µM) | 95 (≈ 389 µM) | 50 (≈ 205 µM) | 2 (≈ 8.19 µM) | CC50 [9]: > 250 µg/mL; EC50 [23]: 112 µg/mL (≈ 459 µM); EC50 [24]: 2 µg/mL (≈ 8.19 µM); EC50 [25]: 10 µg/mL (≈ 40.9 µM); EC50 [26]: 112 µg/mL (≈ 459 µM); EC50 [27]: 250 µg/mL (≈ 1020 µM)
4 | NC12CC3CC(CC(C3)C1)C2 [AMANTADINE] | > 200 | > 200 | 44 (≈ 291 µM) | 18 (≈ 119 µM) | 0.2 (≈ 1.32 µM) | > 200 | – | – | – | – | – | – | – | – | – | – | – | – | – | – | CC50 [5]: > 200 µg/mL
5 | O=C(c1ccccc1O)n1c(-c2ccc(S(=O)(=O)O)cc2)nc2ccccc21 | > 20 | 100 | > 20 | > 20 | > 20 | > 20 | > 20 | > 100 | > 100 | > 100 | > 100 | > 100 | > 100 | > 100 | > 100 | > 100 | > 100 | > 100 | > 100 | > 100 | EC50 [28]: > 100 µg/mL; EC50 [29]: > 100 µg/mL; MFC [30]: > 50 µg/mL; CC50 [31]: > 100 µg/mL; CC50 [32]: > 100 µg/mL; CC50 [33]: > 100 µg/mL; EC50 [23]: > 100 µg/mL; EC50 [24]: > 100 µg/mL; MBC [34]: 25 µg/mL (≈ 63.4 µM); EC50 [25]: > 100 µg/mL; EC50 [35]: > 100 µg/mL; MFC [36]: 50 µg/mL (≈ 127 µM); EC50 [26]: > 100 µg/mL; MBC [37]: 25 µg/mL (≈ 63.4 µM); MBC [38]: 12.5 µg/mL (≈ 31.7 µM); EC50 [27]: > 100 µg/mL
6 | O=C(c1cccc(O)c1)n1c(-c2ccc(S(=O)(=O)O)cc2)nc2ccccc21 | > 20 | 100 | > 20 | > 20 | > 20 | > 20 | > 20 | > 100 | > 100 | > 100 | > 100 | > 100 | > 100 | > 100 | > 100 | > 100 | > 100 | > 100 | > 100 | > 100 | EC50 [28]: > 100 µg/mL; EC50 [29]: > 100 µg/mL; MFC [30]: > 50 µg/mL; CC50 [31]: > 100 µg/mL; CC50 [32]: > 100 µg/mL; CC50 [33]: > 100 µg/mL; EC50 [23]: > 100 µg/mL; EC50 [24]: > 100 µg/mL; MBC [34]: > 50 µg/mL; EC50 [25]: > 100 µg/mL; EC50 [35]: > 100 µg/mL; MFC [36]: 50 µg/mL (≈ 127 µM); EC50 [26]: > 100 µg/mL; MBC [37]: 12.5 µg/mL (≈ 31.7 µM); MBC [38]: 3.12 µg/mL (≈ 7.91 µM); EC50 [27]: > 100 µg/mL
